Assays:
Human betaherpesvirus 5 [1] = experiment: Tested in vitro for antiviral activity against human cytomegalovirus (HCMV) in yield reduction assay.; type: functional
L1210 [2] = experiment: Tested in vitro for antiproliferative activity against growth rate of L1210 cells.(delayed growth inhibition); type: functional, Mus musculus; design: concentration or dose not given beside the values
How it was run: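 L1210 cells were grown in static suspension in Fischer's medium with drug for 4 days. Growth rate was the control-to-treated ratio of population doubling times. For delayed inhibition it was taken over 48–96 h, when control doubling time averaged 22 h. IC50 is the concentration halving growth rate relative to control.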

HFF = experiment: Tested in vitro for cytotoxicity against the normal human diploid cells (HFF cells).; type: functional, cell-based
How it was run: (§1)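 Uninfected HFF or BSC-1 cells in the plaque-reduction plates were scored visually at 35- and 60-fold magnification on a 0 to 4+ scale on the staining day. IC50 was taken by regression against log concentration.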

Human alphaherpesvirus 1 [3] = experiment: Tested in vitro for antiviral activity against HSV-1 in plaque reduction assay.; type: functional, organism-based
How it was run: (§2)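 Plaque reduction used HSV-1 strain S-148 on BSC-1 (African green monkey kidney) monolayers. The inoculum held about 100 PFU, and compounds were dissolved in the overlay medium. IC50 was regressed from percent inhibition against log concentration. Acyclovir or ganciclovir positive controls were run, with sets rejected if the control deviated >1.5 SD from its mean.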

[4] = Tested in vitro for cytotoxicity against the monkey kidney cells (BSC-1 cells).; type: functional, cell-based; conditions: Cercopithecidae; how it was run: as §1
Human betaherpesvirus 5 [5] = experiment: Tested in vitro for antiviral activity against human cytomegalovirus (HCMV) in plaque reduction assay.; type: functional, organism-based
How it was run: (§3)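 HCMV Towne strain (plaque-purified P0) was used on HFF monolayers. The inoculum held about 50 PFU, and compounds were dissolved in the overlay medium. Plaques were enumerated. IC50 came from linear regression of percent inhibition against log concentration. Acyclovir or ganciclovir served as positive control, and a set was rejected if the control deviated >1.5 SD from its mean.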

Murid betaherpesvirus 1 [6] = experiment: Tested for visual cytotoxicity against the mouse cytomegalovirus (MCMV) in mouse embryo fibroblasts; type: functional, organism-based
Mus musculus [7] = experiment: Tested for effect on the mortality of mice inoculated with MCMV at 5.6 mg/kg at 24 hr; type: functional
How it was run: (§4)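 Female Swiss Webster mice, 3 weeks old, were infected ip with 2 × 10⁵ PFU of MCMV Smith strain. Groups of 15 received drug ip twice daily for 5 days, starting at the stated hour after inoculation. Mice were watched daily for 21 days, and final mortality and mean day of death were scored. Fisher exact test (mortality) and Mann-Whitney U test (mean day of death) were used against placebo. Uninfected drug-toxicity controls were 10 mice.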

Human alphaherpesvirus 1 [8] = experiment: Tested for visual cytotoxicity against monkey kidney herpes simplex virus-1 (HSV-1) cell lines; type: functional, organism-based; how it was run: as §1
Human alphaherpesvirus 2 [9] = experiment: Tested for activity against the human foreskin fibroblasts herpes simplex virus-2 (HSV-2) cell lines; type: functional, organism-based
How it was run: (§5)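 Plaque reduction used HSV-2 (MS strain) in HFF cells and HSV-1 (E-377 strain) in primary rabbit kidney cells. Monolayers got 20–50 PFU for 1 h at 37 °C, then an agarose overlay holding serial 5-fold drug dilutions in MEM(E). Neutral red staining on day 3 preceded plaque counts against untreated controls. Values average two or more experiments.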

Human alphaherpesvirus 1 [10] = experiment: Tested for activity against the rabbit kidney herpes simplex virus-1 (HSV-1) cell lines; type: functional, organism-based; how it was run: as §5
Human betaherpesvirus 5 [11] = experiment: Tested for activity against human cytomegalovirus (HCMV) in human foreskin fibroblasts cell lines using plaque assay; type: functional, organism-based; conditions: Human betaherpesvirus 5, Fibroblast; how it was run: as §3
Human alphaherpesvirus 1 [12] = experiment: Tested for visual cytotoxicity against rabbit kidney herpes simplex virus-1 (HSV-1) cell lines; type: functional, organism-based
Human betaherpesvirus 5 [13] = experiment: Tested for visual cytotoxicity against the human cytomegalovirus (HCMV) cell lines in human foreskin fibroblasts; type: functional, organism-based; how it was run: as §1
Mus musculus [14] = experiment: Tested for effect on the mortality of mice inoculated with MCMV at 16.7 mg/kg at 12 hr; type: functional; how it was run: as §4
Mus musculus [15] = experiment: Tested for effect on the mortality of mice inoculated with MCMV at 50 mg/kg at 24 hr; type: functional; how it was run: as §4
Human alphaherpesvirus 1 [16] = experiment: Tested for activity against the monkey kidney herpes simplex virus-1 (HSV-1) cell lines; type: functional, organism-based; how it was run: as §2
[17] = Tested in vitro for cytotoxicity against the human neoplastic cell line (KB cells).; type: functional, cell-based
How it was run: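 KB cells were grown in MEM(H) with 10% calf serum. Incorporation of radiolabelled precursors into DNA, RNA and protein was measured. Separate IC50s came from regression against log concentration and the three were averaged. Values are averages of two to five experiments.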

Human alphaherpesvirus 2 [18] = experiment: Tested for visual cytotoxicity against the human foreskin fibroblasts herpes simplex virus-2 (HSV-2) cell lines; type: functional, organism-based
Mus musculus [19] = experiment: Tested for effect on the mortality of mice inoculated with MCMV at 16.7 mg/kg at 24 hr; type: functional; how it was run: as §4
Mus musculus [20] = experiment: Tested for effect on the mortality of mice inoculated with MCMV at 16.7 mg/kg at 48 hr; type: functional; how it was run: as §4
Mus musculus [21] = experiment: Tested for effect on the mortality of mice inoculated with MCMV at 5.6 mg/kg at 12 hr; type: functional; how it was run: as §4
Mus musculus [22] = experiment: Tested for effect on the mortality of mice inoculated with MCMV at 50 mg/kg at 48 hr; type: functional; how it was run: as §4
Mus musculus [23] = experiment: Tested for effect on the mortality of mice inoculated with MCMV at 5.6 mg/kg at 48 hr; type: functional; how it was run: as §4
Mus musculus [24] = experiment: Tested for effect on the mortality of mice inoculated with MCMV at 50 mg/kg at 12 hr; type: functional; how it was run: as §4
Murid betaherpesvirus 1 [25] = experiment: Tested for activity against mouse cytomegalovirus (MCMV) in mouse embryo fibroblasts using plaque assay; type: functional, organism-based
How it was run: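 MCMV Smith strain was plated on primary mouse embryo fibroblasts at 20–50 PFU per monolayer, with 1 h at 37 °C. Serial 5-fold drug dilutions in twice-concentrated MEM(E) were mixed with 1% agarose as overlay. A further drug-free overlay was added on day 4. Cultures were stained with neutral red on day 7 and plaques counted against untreated controls. Values average two or more experiments.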

Human alphaherpesvirus 1 [26] = experiment: Tested in vitro for antiviral activity against HSV-1 in yield reduction assay.; type: functional
L1210 [27] = experiment: Tested in vitro for antiproliferative activity against growth rate of L1210 cells.; type: functional, Mus musculus
How it was run: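 L1210 cells were grown in static suspension in Fischer's medium with a range of compound concentrations, and growth rate was followed over 4 days. Growth rate was the control-to-treated ratio of population doubling times. It was scored separately for 0–48 h and 48–96 h, and the lower value was kept. IC50 was the concentration giving 50% of the control growth rate.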

[28] = Human betaherpesvirus 5, read-out: IC90

N#Cc1cn([C@@H]2O[C@H](CO)[C@@H](O)[C@@H]2Cl)c2ncnc(N)c12
IC90 (Human betaherpesvirus 5 [1]; [28]): 75 µM | Control (L1210 [2]): 24% | IC50 (HFF): 140 µM | IC50 (Human alphaherpesvirus 1 [3]): > 100 µM | IC50 [4]: > 100 µM | IC50 (Human betaherpesvirus 5 [5]): 21 µM

N#Cc1cn([C@@H]2O[C@H](CO)[C@@H](O)[C@@H]2N)c2ncnc(N)c12
IC90 (Human betaherpesvirus 5 [1]; [28]): 110 µM | IC50 (Murid betaherpesvirus 1 [6]): > 350 µM | MDD (Mus musculus [7]): 4.6 mean day of death | mortality at 5.6 mg/kg (Mus musculus [7]): 93% | IC50 (Human alphaherpesvirus 1 [8]): > 100 µM | Control (L1210 [2]): 48% | IC50 (Human alphaherpesvirus 2 [9]): 114 µM | IC50 (HFF): > 100 µM | IC50 (Human alphaherpesvirus 1 [10]): 117 µM | IC50 (Human betaherpesvirus 5 [11]): 14 µM | IC50 (Human alphaherpesvirus 1 [3]): > 100 µM | IC50 (Human alphaherpesvirus 1 [12]): 350 µM | IC50 [4]: > 100 µM | IC50 (Human betaherpesvirus 5 [13]): > 100 µM | MDD (Mus musculus [14]): 4.6 mean day of death | mortality at 16.7 mg/kg (Mus musculus [14]): 93% | MDD (Mus musculus [15]): 4.4 mean day of death | mortality at 50 mg/kg (Mus musculus [15]): 100% | IC50 (Human alphaherpesvirus 1 [16]): > 100 µM | IC50 [17]: 105 µM | IC50 (Human alphaherpesvirus 2 [18]): 350 µM | MDD (Mus musculus [19]): 4.7 mean day of death | mortality at 16.7 mg/kg (Mus musculus [19]): 100% | MDD (Mus musculus [20]): 4.6 mean day of death | mortality at 16.7 mg/kg (Mus musculus [20]): 100% | MDD (Mus musculus [21]): 4.5 mean day of death | mortality at 5.6 mg/kg (Mus musculus [21]): 100% | MDD (Mus musculus [22]): 4.9 mean day of death | mortality at 50 mg/kg (Mus musculus [22]): 87% | IC50 (Human betaherpesvirus 5 [5]): 14 µM | MDD (Mus musculus [23]): 5.6 mean day of death | mortality at 5.6 mg/kg (Mus musculus [23]): 100% | MDD (Mus musculus [24]): 4.1 mean day of death | mortality at 50 mg/kg (Mus musculus [24]): 73% | IC50 (Murid betaherpesvirus 1 [25]): 13 µM

Nc1nc2c(ncn2COC(CO)CO)c(=O)[nH]1 [GANCICLOVIR]
IC90 (Human betaherpesvirus 5 [1]): 1.8 µM | IC90 (Human alphaherpesvirus 1 [26]): 1.2 µM | IC50 (HFF): > 100 µM | IC50 [4]: > 100 µM | IC50 [17]: > 100 µM | IC50 (Human betaherpesvirus 5 [5]): 9.2 µM

N#Cc1cn([C@@H]2O[C@H](CO)[C@@H](O)[C@@H]2N=[N+]=[N-])c2ncnc(N)c12
IC90 (Human betaherpesvirus 5 [1]; [28]): 37 µM | Control (L1210 [2]): 14% | IC50 (HFF): 55 µM | IC50 (Human alphaherpesvirus 1 [3]): > 100 µM | IC50 [4]: > 100 µM | IC50 [17]: 151 µM | IC50 (Human betaherpesvirus 5 [5]): 34 µM

NC(=O)c1cn([C@@H]2O[C@H](CO)[C@@H](O)[C@@H]2Br)c2ncnc(N)c12
Control (L1210 [27]): 92% | IC50 (HFF): > 100 µM | IC50 (Human alphaherpesvirus 1 [3]): > 100 µM | IC50 [4]: > 100 µM | IC50 (Human betaherpesvirus 5 [5]): > 100 µM

NC(=O)c1cn([C@@H]2O[C@H](CO)[C@@H](O)[C@@H]2N)c2ncnc(N)c12
Control (L1210 [2]): 46% | IC50 (HFF): > 100 µM | IC50 (Human alphaherpesvirus 1 [3]): > 100 µM | IC50 [4]: > 100 µM | IC50 [17]: > 100 µM | IC50 (Human betaherpesvirus 5 [5]): > 100 µM
